Data as given in ChEMBL document CHEMBL4152209, “Synthesis of 7β-hydroxy-8-ketone opioid derivatives with antagonist activity at mu- and delta-opioid receptors” (Eur J Med Chem, 2018).
Calls of active or inactive are those of the source. No cut-off for these calls is given here.

Columns and labels:
[1] = biological target: T1, Delta-type opioid receptor (Homo sapiens, UniProt P41143); experiment: Displacement of [3H]diprenorphine from human DOR expressed in African green monkey COS1 cell membranes at 10 uM incubated for 1 hr by scintillation counting method
T1 sequence (P41143 whole entry): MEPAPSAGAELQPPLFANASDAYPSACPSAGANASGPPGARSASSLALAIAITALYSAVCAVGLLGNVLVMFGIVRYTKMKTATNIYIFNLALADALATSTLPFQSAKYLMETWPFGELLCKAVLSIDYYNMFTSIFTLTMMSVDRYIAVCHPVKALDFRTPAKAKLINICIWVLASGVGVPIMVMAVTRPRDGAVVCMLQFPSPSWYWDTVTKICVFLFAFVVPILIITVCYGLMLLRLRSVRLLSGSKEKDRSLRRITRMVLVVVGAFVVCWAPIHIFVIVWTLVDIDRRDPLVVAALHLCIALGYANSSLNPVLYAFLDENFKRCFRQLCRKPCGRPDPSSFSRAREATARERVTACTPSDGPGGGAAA

[2] = biological target: T1, Delta-type opioid receptor; experiment: Agonist activity at human DOR expressed in African green monkey COS1 cell membranes assessed as stimulation of [35S]GTPgS binding at 20 uM by scintillation counting method; assay type: functional
Method in brief: (§1)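 Membranes (5 µg) from stably transfected cells expressing hMOR or hDOR were incubated 1 h at 23 °C in 50 mM Tris-HCl pH 7.3 with 5 mM MgCl₂, 100 mM NaCl, 1 mM EDTA, 30 µM GDP and 0.2 nM [35S]GTPγS. Reference opioids were used at 1 or 10 µM and test ligands at 20 or 50 µM. Nonspecific binding was taken with 10 µM GTP. Samples were filtered and counted; three experiments in triplicate.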

[3] = biological target: T1, Delta-type opioid receptor; experiment: Displacement of [3H]diprenorphine from human DOR expressed in African green monkey COS1 cell membranes at 1 uM incubated for 1 hr by scintillation counting method
[4] = biological target: T1, Delta-type opioid receptor; experiment: Agonist activity at human DOR expressed in African green monkey COS1 cell membranes assessed as stimulation of [35S]GTPgS binding at 50 uM by scintillation counting method; assay type: functional; method in brief: as §1
[5] = biological target: Kappa-type opioid receptor (Homo sapiens) (UniProt P41145); settings: at 1 µM
Sequence of Kappa-type opioid receptor (Homo sapiens) (P41145 whole entry): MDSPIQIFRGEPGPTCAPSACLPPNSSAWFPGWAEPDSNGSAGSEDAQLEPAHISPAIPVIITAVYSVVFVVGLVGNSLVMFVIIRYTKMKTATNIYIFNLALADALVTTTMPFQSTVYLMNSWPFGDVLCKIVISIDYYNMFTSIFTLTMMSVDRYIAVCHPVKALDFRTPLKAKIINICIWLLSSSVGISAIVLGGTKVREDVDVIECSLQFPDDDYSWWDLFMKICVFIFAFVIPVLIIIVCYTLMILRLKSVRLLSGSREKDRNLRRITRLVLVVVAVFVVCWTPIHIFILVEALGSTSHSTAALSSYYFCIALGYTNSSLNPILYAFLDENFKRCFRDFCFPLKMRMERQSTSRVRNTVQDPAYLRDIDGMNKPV

[6] = biological target: T1, Delta-type opioid receptor; experiment: Antagonist activity at human DOR expressed in African green monkey COS1 cell membranes assessed as inhibition of SNC80-induced [35S]GTPgS binding at 50 uM by scintillation counting method; assay type: functional
Method in brief: (§2)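 Antagonism in [35S]GTPγS binding used 5 µg of hMOR or hDOR transfected-cell membranes, 1 h at 23 °C, in Tris-HCl pH 7.3 with MgCl₂, NaCl, EDTA, 30 µM GDP and 0.2 nM [35S]GTPγS. Test ligands at 20 or 50 µM were co-incubated with DAMGO (1 µM, MOR) or SNC80 (DOR). Read by filtration and scintillation; n=3 in triplicate.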

HEK293 = experiment: Toxicity in HEK293 cells assessed as reduction in cell viability at <100 uM incubated for 24 hrs by cell-titer Glo reagent based assay; settings: human, hek293, 24 h
Method in brief: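 HEK-293 cells, 9000 per well, were switched to Opti-MEM and exposed to compound (0.1–100 µM) for 24 h. Viability was read as lysate ATP by CellTiter-Glo luminescence.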

[7] = biological target: T1, Delta-type opioid receptor; experiment: Displacement of [3H]diprenorphine from human DOR expressed in African green monkey COS1 cell membranes incubated for 1 hr by scintillation counting method
Method in brief: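 hDOR membranes from stably transfected cells, diluted in 50 mM Tris-HCl pH 7.4 with 1 mM EDTA, were incubated with 1 nM [3H]diprenorphine (KD 1.1 nM; Bmax 4.7 pmol/mg) and competitor (1 × 10⁻⁷ to 5 × 10⁻⁵ M) for 1 h at 23 °C. Samples were then filtered on PEI-soaked GF/B and counted by scintillation. Ki was derived from KD; three experiments in triplicate.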

Mu-type opioid receptor [8] = biological target: T2, Mu-type opioid receptor (Homo sapiens, UniProt P35372); experiment: Antagonist activity at human MOR expressed in African green monkey COS1 cell membranes assessed as inhibition of DAMGO-induced [35S]GTPgS binding at 20 uM by scintillation counting method; assay type: functional; method in brief: as §2
T2 sequence (P35372 whole entry): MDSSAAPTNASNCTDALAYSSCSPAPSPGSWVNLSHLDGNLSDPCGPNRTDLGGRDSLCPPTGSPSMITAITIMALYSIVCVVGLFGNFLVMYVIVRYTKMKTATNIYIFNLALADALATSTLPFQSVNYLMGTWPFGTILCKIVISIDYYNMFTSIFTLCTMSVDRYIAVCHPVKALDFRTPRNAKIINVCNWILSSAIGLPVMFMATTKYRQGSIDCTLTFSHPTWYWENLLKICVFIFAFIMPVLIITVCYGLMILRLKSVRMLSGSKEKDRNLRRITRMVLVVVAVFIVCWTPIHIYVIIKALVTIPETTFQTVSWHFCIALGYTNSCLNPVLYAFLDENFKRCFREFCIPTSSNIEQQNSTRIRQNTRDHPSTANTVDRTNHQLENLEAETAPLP

[9] = biological target: Kappa-type opioid receptor (Homo sapiens) (UniProt P41145); settings: at 10 µM
Mu-type opioid receptor [10] = biological target: T2, Mu-type opioid receptor; experiment: Displacement of [3H]diprenorphine from human MOR expressed in African green monkey COS1 cell membranes incubated for 1 hr by scintillation counting method
Mu-type opioid receptor [11] = biological target: T2, Mu-type opioid receptor; settings: at 1 µM
Mu-type opioid receptor [12] = biological target: T2, Mu-type opioid receptor; experiment: Antagonist activity at human MOR expressed in African green monkey COS1 cell membranes assessed as inhibition of DAMGO-induced [35S]GTPgS binding at 50 uM by scintillation counting method; assay type: functional; method in brief: as §2
Mu-type opioid receptor [13] = biological target: T2, Mu-type opioid receptor; settings: at 10 µM

| Structure (SMILES) | inhibition [1] | Activity [2] | inhibition [3] | Activity [4] | inhibition [5] | inhibition [6] | Activity (HEK293) | Ki [7] | inhibition (Mu-type opioid receptor [8]) | inhibition [9] | Ki (Mu-type opioid receptor [10]) | inhibition (Mu-type opioid receptor [11]) | inhibition (Mu-type opioid receptor [12]) | inhibition (Mu-type opioid receptor [13]) |
| --- | --- | --- | --- | --- | --- | --- | --- | --- | --- | --- | --- | --- | --- | --- |
| CN1CC[C@]23c4c5ccc(O)c4O[C@H]2[C@@H](O)C=C[C@H]3[C@H]1C5 | 63% | Active | 31% | Active |  |  |  |  |  |  |  |  |  |  |
| Oc1ccc2c3c1O[C@H]1c4[nH]c5ccccc5c4C[C@@]4(O)[C@@H](C2)N(CC2CC2)CC[C@]314 | 94% |  | 94% |  |  |  |  |  |  |  |  |  |  |  |
| COC(=O)N1CC[C@]23c4c5ccc(O)c4O[C@H]2[C@@H](O)[C@H](O)C(=O)[C@H]3[C@H]1C5 | 63% | inactive | 24% | inactive | 6% | Active | Non-Toxic | 1130 to 1830 nM | Active | 21% | 1080 to 2580 nM | 8% | Active | 48% |
| C[C@@H](NC(=O)[C@@H](N)Cc1ccc(O)cc1)C(=O)NCC(=O)N(C)[C@@H](Cc1ccccc1)C(=O)NCCO |  |  |  |  |  |  |  |  |  |  |  | 67% |  | 85% |
| COC(=O)N1CC[C@]23c4c5ccc(OC(C)=O)c4O[C@H]2[C@@H](OC(C)=O)C=C[C@H]3[C@H]1C5 | 9% |  | 1% |  | 0% |  |  |  |  | 1% |  | 1% |  | 3% |
| COC(=O)N1CC[C@]23c4c5ccc(OC)c4O[C@H]2[C@@H](OC)[C@H](O)C(=O)[C@H]3[C@H]1C5 | 19% |  | 5% |  | 5% |  | Non-Toxic |  |  | 0% |  | 5% |  | 5% |
| COC(=O)N1CC[C@]23c4c5ccc(O)c4O[C@H]2[C@@H](O)C=C[C@H]3[C@H]1C5 | 59% | inactive | 21% | inactive | 7% | Active | Non-Toxic | 1690 to 2630 nM | Active | 27% | 814 to 1720 nM | 16% | Active | 58% |
| COC(=O)N1CC[C@]23c4c5ccc(OC(C)=O)c4O[C@H]2[C@@H](OC(C)=O)[C@H](O)C(=O)[C@H]3[C@H]1C5 | 51% |  | 22% |  | 4% |  | Non-Toxic |  |  | 8% |  | 7% |  | 9% |
| COC(=O)N1CC[C@]23c4c5ccc(OC)c4O[C@H]2[C@@H](OC)C=C[C@H]3[C@H]1C5 | 10% |  | 2% |  | 6% |  |  |  |  | 2% |  | 3% |  | 11% |
